Source: ChEMBL document CHEMBL2396597, “Synthesis and evaluation of novel orally active p53-MDM2 interaction inhibitors” (Bioorg Med Chem, 2013)
Each block holds one compound with its values, some of them ahead of it.

What was measured:
[1] = Metabolic stability in mouse liver microsomes assessed as compound remaining at 1 uM after 30 mins by LC-MS/MS analysis; assay type: ADME, Microsome; conditions: read-out: Stability
Method in brief: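 Compound at 1 μM final was incubated with mouse hepatic microsomes (0.5 mg/mL protein) in sodium phosphate buffer pH 7.4 at 37°C. Reaction was started with an NADPH-generating system and stopped with MeOH after 30 min. Samples were centrifuged, and loss of parent was measured by LC-MS/MS as % remaining.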

[2] = Drug uptake in tumor of NOD/SCID mouse xenografted with human MV4-11 cells at 100 mg/kg, po measured at 24 hrs by LC-MS/MS analysis; assay type: ADME, organism-based, Neoplasm; design: dose 100 mg/kg, route oral; conditions: read-out: Drug uptake
Method in brief: (§1)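 Tumor-bearing mice were given 100 mg/kg orally, suspended in Japanese Pharmacopoeia First Fluid (pH 1.2). Tumors were collected at 1, 2, 4, 6 and 24 h after dosing and homogenized. Tumor drug concentration was quantified by LC/MS/MS on an ODS column.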

[3] = Drug uptake in tumor of NOD/SCID mouse xenografted with human MV4-11 cells at 100 mg/kg, po measured at 6 hrs by LC-MS/MS analysis; assay type: ADME, organism-based, Neoplasm; design: dose 100 mg/kg, route oral; conditions: read-out: Drug uptake; method in brief: as §1
[4] = Drug uptake in tumor of NOD/SCID mouse xenografted with human MV4-11 cells at 100 mg/kg, po measured at 4 hrs by LC-MS/MS analysis; assay type: ADME, organism-based, Neoplasm; design: dose 100 mg/kg, route oral; conditions: read-out: Drug uptake; method in brief: as §1
[5] = Drug uptake in tumor of NOD/SCID mouse xenografted with human MV4-11 cells at 100 mg/kg, po measured at 2 hrs by LC-MS/MS analysis; assay type: ADME, organism-based, Neoplasm; design: dose 100 mg/kg, route oral; conditions: read-out: Drug uptake; method in brief: as §1
[6] = Drug uptake in tumor of NOD/SCID mouse xenografted with human MV4-11 cells at 100 mg/kg, po measured at 1 hr by LC-MS/MS analysis; assay type: ADME, organism-based, Neoplasm; design: dose 100 mg/kg, route oral; conditions: read-out: Drug uptake; method in brief: as §1
[7] = Plasma concentration in NOD/SCID mouse at 100 mg/kg, po measured at 6 hrs; assay type: ADME, organism-based; design: dose 100 mg/kg, route oral
[8] = Plasma concentration in NOD/SCID mouse at 100 mg/kg, po measured at 24 hrs; assay type: ADME, organism-based; design: dose 100 mg/kg, route oral
[9] = Plasma concentration in NOD/SCID mouse at 100 mg/kg, po measured at 4 hrs; assay type: ADME, organism-based; design: dose 100 mg/kg, route oral
[10] = Plasma concentration in NOD/SCID mouse at 100 mg/kg, po measured at 1 hr; assay type: ADME, organism-based; design: dose 100 mg/kg, route oral
[11] = Plasma concentration in NOD/SCID mouse at 100 mg/kg, po measured at 2 hrs; assay type: ADME, organism-based; design: dose 100 mg/kg, route oral
[12] = AUC in NOD/SCID mouse at 100 mg/kg, po; assay type: ADME, organism-based; design: dose 100 mg/kg, route oral; conditions: plasma

SMILES: CC[C@@H]1CC[C@@H](C(=O)N2CCOCC2)N1C(=O)C1=C(C(C)C)N2C(=N[C@@](C)(c3ccc(Cl)cc3)[C@H]2c2ccc(Cl)cc2)S1
remaining at 0.5 h, 1 µM [1]: 6%

SMILES: CC(C)C1=C(C(=O)N2[C@H](C)CC[C@H]2C(=O)N2CCN(C)C(C)(C)C2)SC2=N[C@@](C)(c3ccc(Cl)cc3)[C@@H](c3ccc(Cl)cc3)N21
remaining at 0.5 h, 1 µM [1]: 84%

SMILES: CC[C@@H]1CC[C@@H](C(=O)N2CCN(C(C)=O)[C@@H](C)C2)N1C(=O)C1=C(C(C)C)N2C(=N[C@@](C)(c3ccc(Cl)cc3)[C@H]2c2ccc(Cl)cc2)S1
remaining at 0.5 h, 1 µM [1]: 54%

SMILES: CC(C)C1=C(C(=O)N2[C@H](C)CC[C@H]2C(=O)N2CCN(C)CC2)SC2=N[C@@](C)(c3ccc(Cl)cc3)[C@@H](c3ccc(Cl)cc3)N21
remaining at 0.5 h, 1 µM [1]: 25%

SMILES: CC[C@@H]1CC[C@@H](C(=O)N2CCN(C(C)=O)CC2)N1C(=O)C1=C(C(C)C)N2C(=N[C@@](C)(c3ccc(Cl)cc3)[C@H]2c2ccc(Cl)cc2)S1
remaining at 0.5 h, 1 µM [1]: 38%

SMILES: CC(C)C1=C(C(=O)N2[C@H](C)CC[C@H]2C(=O)N2CCN(C)[C@H](C)C2)SC2=N[C@@](C)(c3ccc(Cl)cc3)[C@@H](c3ccc(Cl)cc3)N21
concentration at 24 h [2]: 4300 ng/mL | concentration at 6 h [3]: 27500 ng/mL | concentration at 4 h [4]: 27900 ng/mL | concentration at 2 h [5]: 23300 ng/mL | concentration at 1 h [6]: 18900 ng/mL | concentration at 6 h [7]: 5700 ng/mL | concentration at 24 h [8]: 300 ng/mL | concentration at 4 h [9]: 7500 ng/mL | concentration at 1 h [10]: 6900 ng/mL | concentration at 2 h [11]: 7800 ng/mL | AUC [12]: 93.1 µg·h/mL | remaining at 0.5 h, 1 µM [1]: 74%

SMILES: CC[C@@H]1CC[C@@H](C(=O)N2CCN(C)[C@@H](C)C2)N1C(=O)C1=C(C(C)C)N2C(=N[C@@](C)(c3ccc(Cl)cc3)[C@H]2c2ccc(Cl)cc2)S1
remaining at 0.5 h, 1 µM [1]: 69%

SMILES: CC[C@@H]1CC[C@@H](C(=O)N2CCN(C(C)=O)[C@H](C)C2)N1C(=O)C1=C(C(C)C)N2C(=N[C@@](C)(c3ccc(Cl)cc3)[C@H]2c2ccc(Cl)cc2)S1
concentration at 6 h [3]: 25200 ng/mL | concentration at 4 h [4]: 31200 ng/mL | concentration at 2 h [5]: 32700 ng/mL | concentration at 1 h [6]: 31500 ng/mL | concentration at 6 h [7]: 48200 ng/mL | concentration at 24 h [8]: 100 ng/mL | concentration at 4 h [9]: 46400 ng/mL | concentration at 1 h [10]: 59600 ng/mL | concentration at 2 h [11]: 68400 ng/mL | AUC [12]: 737 µg·h/mL | remaining at 0.5 h, 1 µM [1]: 59%

SMILES: CC[C@H]1CC[C@@H](C(=O)N(C)C)N1C(=O)C1=C(C(C)C)N2C(=N[C@@](C)(c3ccc(Cl)cc3)[C@H]2c2ccc(Cl)cc2)S1
remaining at 0.5 h, 1 µM [1]: 47%

Continued, values first:

remaining at 0.5 h, 1 µM [1]: 13%
SMILES: CC(=O)N1CCN(C(=O)[C@@H]2CC[C@@H](C)N2C(=O)C2=C(C(C)C)N3C(=N[C@@](C)(c4ccc(Cl)cc4)[C@H]3c3ccc(Cl)cc3)S2)CC1

remaining at 0.5 h, 1 µM [1]: 65%
SMILES: CC(=O)N1CCN(C(=O)[C@@H]2CC[C@@H](C)N2C(=O)C2=C(C(C)C)N3C(=N[C@@](C)(c4ccc(Cl)cc4)[C@H]3c3ccc(Cl)cc3)S2)C[C@@H]1C

remaining at 0.5 h, 1 µM [1]: 63%
SMILES: CC(C)C1=C(C(=O)N2[C@H](C)CC[C@H]2C(=O)N2CCN(C)[C@@H](C)C2)SC2=N[C@@](C)(c3ccc(Cl)cc3)[C@@H](c3ccc(Cl)cc3)N21

remaining at 0.5 h, 1 µM [1]: 50%
SMILES: CC[C@@H]1CC[C@@H](C(=O)N2CCN(C)CC2)N1C(=O)C1=C(C(C)C)N2C(=N[C@@](C)(c3ccc(Cl)cc3)[C@H]2c2ccc(Cl)cc2)S1

remaining at 0.5 h, 1 µM [1]: 53%
SMILES: CC(C)C1=C(C(=O)N2[C@H](C)CC[C@H]2C(=O)N(C)C)SC2=N[C@@](C)(c3ccc(Cl)cc3)[C@@H](c3ccc(Cl)cc3)N21

remaining at 0.5 h, 1 µM [1]: 9%
SMILES: CC(C)C1=C(C(=O)N2CCC[C@H]2C(=O)N(C)C)SC2=N[C@@](C)(c3ccc(Cl)cc3)[C@@H](c3ccc(Cl)cc3)N21

remaining at 0.5 h, 1 µM [1]: 70%
SMILES: CC[C@@H]1CC[C@@H](C(=O)N(C)C)N1C(=O)C1=C(C(C)C)N2C(=N[C@@](C)(c3ccc(Cl)cc3)[C@H]2c2ccc(Cl)cc2)S1

remaining at 0.5 h, 1 µM [1]: 76%
SMILES: CC[C@@H]1CC[C@@H](C(=O)N2CCN(C)[C@H](C)C2)N1C(=O)C1=C(C(C)C)N2C(=N[C@@](C)(c3ccc(Cl)cc3)[C@H]2c2ccc(Cl)cc2)S1

remaining at 0.5 h, 1 µM [1]: 39%
SMILES: CC(C)C1=C(C(=O)N2[C@@H](C)CC[C@H]2C(=O)N(C)C)SC2=N[C@@](C)(c3ccc(Cl)cc3)[C@@H](c3ccc(Cl)cc3)N21

remaining at 0.5 h, 1 µM [1]: 55%
SMILES: CC(=O)N1CCN(C(=O)[C@@H]2CC[C@@H](C)N2C(=O)C2=C(C(C)C)N3C(=N[C@@](C)(c4ccc(Cl)cc4)[C@H]3c3ccc(Cl)cc3)S2)C[C@H]1C
